ChEMBL document CHEMBL4699497, “Synthesis of indole-tethered [1,3,4]thiadiazolo and [1,3,4]oxadiazolo[3,2-a]pyrimidin-5-one hybrids as anti-pancreatic cancer agents” (Bioorg Med Chem Lett, 2020)

Test system: PANC-1
Assay: Cytotoxicity against human PANC1 cells assessed as reduction in cell viability measured after 48 hrs by MTS assay
Format: functional, cell-based
Settings: for IC50: PANC-1, 48 h
Method in brief: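 Human PANC-1 pancreatic cancer cells exposed to a range of doses of each compound for 48 h. Surviving cells quantified by MTS viability read-out, and IC50 derived from the dose-response curves.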

| SMILES | inhibition | IC50 [µM] |
| --- | --- | --- |
| O=c1c(-n2ccc3ccccc32)cnc2oc(-c3ccc(Br)cc3)nn12 | Dose-dependent effect | 90.5 |
| Cc1cc2ccccc2n1-c1cnc2sc(-c3ccccc3)nn2c1=O |  | > 100 |
| O=c1c(-n2ccc3ccccc32)cnc2oc(-c3ccccc3Cl)nn12 | Dose-dependent effect | 7.7 |
| Cc1cc2ccccc2n1-c1cnc2sc(-c3cccc(Br)c3)nn2c1=O |  | > 100 |
| O=c1c(-n2ccc3ccccc32)cnc2sc(-c3ccc(Br)cc3)nn12 |  | > 100 |
| O=c1c(-n2ccc3ccccc32)cnc2oc(-c3ccccc3)nn12 | Dose-dependent effect | 21.1 |
| Cc1cc2ccccc2n1-c1cnc2oc(-c3ccc(Cl)cc3)nn2c1=O | Dose-dependent effect | 40 |
| Cc1cc2ccccc2n1-c1cnc2sc(-c3ccccc3Cl)nn2c1=O |  | > 100 |
| O=c1c(-n2ccc3ccccc32)cnc2oc(-c3ccc(Cl)cc3)nn12 | Dose-dependent effect | 94.9 |
| Nc1ccn([C@@H]2O[C@H](CO)[C@@H](O)C2(F)F)c(=O)n1 [GEMCITABINE] |  | > 500 |
| O=c1c(-n2ccc3ccccc32)cnc2sc(-c3cccc(Br)c3)nn12 |  | > 100 |
| O=c1c(-n2ccc3ccccc32)cnc2sc(-c3ccccc3Cl)nn12 |  | > 100 |
| O=c1c(-n2ccc3ccccc32)cnc2sc(-c3ccccc3)nn12 |  | > 100 |
| Cc1cc2ccccc2n1-c1cnc2sc(-c3ccc(Br)cc3)nn2c1=O |  | > 100 |
| O=c1c(-n2ccc3ccccc32)cnc2sc(-c3ccc(Cl)cc3)nn12 |  | > 100 |
| O=c1c(-n2ccc3ccccc32)cnc2sc(-c3cccc(Cl)c3)nn12 |  | > 100 |
